Assay results reported in ChEMBL document CHEMBL2021862, “5-imino-1,2,4-thiadiazoles: first small molecules as substrate competitive inhibitors of glycogen synthase kinase 3” (J Med Chem, 2012).
pIC50: −log10 of the molar value. Calls of active or inactive are those of the source. The rule behind the calls is not given here.

What was measured:
[1] = molecular target: T1, Glycogen synthase kinase-3 beta (Homo sapiens, UniProt P49841); assay: Inhibition of human recombinant GSK3beta at 10 uM after 30 mins by luminescence assay in presence of ATP
How it was run: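 Human recombinant GSK-3β (20 ng) with prephosphorylated polypeptide substrate 25 μM and ATP 1 μM in 50 mM HEPES pH 7.5, 1 mM EDTA, 1 mM EGTA, 15 mM Mg acetate. Final DMSO ≤1%. Incubated 30 min at 30 °C, stopped with Kinase-Glo reagent, and luminescence read after 10 min. Inhibition is relative to the no-inhibitor maximum. IC50 is the concentration giving 50% activity loss.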
Target sequence in this assay (P49841 whole entry, looked up): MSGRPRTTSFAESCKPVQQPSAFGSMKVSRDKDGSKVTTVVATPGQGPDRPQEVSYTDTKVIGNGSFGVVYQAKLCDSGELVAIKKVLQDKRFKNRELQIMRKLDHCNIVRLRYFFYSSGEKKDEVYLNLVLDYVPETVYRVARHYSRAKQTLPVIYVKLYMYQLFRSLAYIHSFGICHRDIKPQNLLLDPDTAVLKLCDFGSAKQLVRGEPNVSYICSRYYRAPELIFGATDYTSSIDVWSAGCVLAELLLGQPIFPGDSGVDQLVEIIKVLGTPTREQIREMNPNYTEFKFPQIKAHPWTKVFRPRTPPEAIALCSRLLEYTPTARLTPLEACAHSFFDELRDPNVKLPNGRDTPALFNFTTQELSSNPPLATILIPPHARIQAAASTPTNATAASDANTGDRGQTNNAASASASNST

[2] = Effective permeability across porcine polar brain lipid after 4 hrs by PAMPA; details: pig; for Peff: pampa, 4 h; for Papp at 4 h: PAMPA
[3] = molecular target: T1, Glycogen synthase kinase-3 beta; assay: Inhibition of human recombinant GSK3beta after 30 mins by luminescence assay in presence of ATP
Target sequence in this assay (P49841 whole entry): as the sequence (P49841 whole entry, looked up) above

NSC = assay: Neurogenic activity in rat hippocampal NSC assessed as increase in beta-tubulin after 24 hrs by DAPI staining-based immunocytometric analysis; assay type: functional, cell-based; details: Hippocampus
How it was run: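 Neurospheres from adult rat hippocampus were expanded in DMEM/F12 with EGF and FGF (10 ng/mL each) and B27, and treated with compound. Spheres were plated on poly-L-lysine without growth factors. Cells were fixed in 4% paraformaldehyde, permeabilized with 0.1% Triton X-100, stained with anti-β-tubulin (Tuj1) and an Alexa secondary, counterstained with DAPI, and imaged by confocal microscopy.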

Microglia = assay: Neuroprotective activity in rat microglia cells assessed as decrease in LPS-induced nitrite production at 28 to 52 ug/ml after 24 hrs administered 1 hr before LPS challenge by Griess method; assay type: functional, cell-based
How it was run: (§1)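 Astrocytes and microglia were from neonatal (P2) rat cortex, separated by shaking; microglia received 10 ng/mL GM-CSF. Purity >98% (OX42/GFAP). Cells were pretreated 1 h with compound, then given LPS for 24 h. Supernatant was mixed 1:1 with Griess reagent, left 15 min at room temperature, and absorbance read at 492/540 nm.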

Cortical neurone = assay: Neuroprotective activity in rat cortical neurons assessed as decrease in LPS-induced nitrite production at 28 to 52 ug/ml after 24 hrs administered 1 hr before LPS challenge by Griess method; assay type: functional
How it was run: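 Cortical neurons from E18 rats were grown in Neurobasal/B-27 at 37 °C, 5% CO2 for 1 week. They were pretreated 1 h with compound, then exposed to supernatant from LPS-stimulated microglia. After 24 h, nitrite in the medium was measured by Griess reaction (equal volume reagent, 15 min room temperature, absorbance 492/540 nm).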

Astrocyte = assay: Neuroprotective activity in rat astrocytes assessed as decrease in LPS-induced nitrite production at 28 to 52 ug/ml after 24 hrs administered 1 hr before LPS challenge by Griess method; assay type: functional, cell-based; how it was run: as §1

Compound	inhibition [1]	pIC50 [3]	other results
S=C(N/C(=N/c1ccccc1)c1ccccc1)Nc1ccccn1	inactive		
CCOC(=O)CNC(=S)N/C(=N/c1ccc(OC)cc1)c1ccccc1	inactive		
CCOC(=O)CNC(=S)N/C(=N/c1ccc([N+](=O)[O-])cc1)c1ccccc1	inactive		
CCCCCNC(=S)N/C(=N/c1ccccc1)c1ccc(OC)cc1	inactive		
Br.c1ccc(-c2n/c(=N\C3CCCCC3)sn2-c2ccccc2)cc1	> 60%	5.68	Peff [2]: ND(Insoluble)
Br.Cc1n/c(=N\Cc2cccnc2)sn1-c1ccccc1	> 60%	6.22	Papp at 4 h [2]: 5.3 ×10⁻⁶ cm/s
OCCNC(=S)N/C(=N/c1ccccc1)c1ccccc1	inactive		
CCCCC/N=c1\nc(-c2ccc(OC)cc2)n(-c2ccccc2)s1 [listing 1 of 2 here]	> 60%		
CCOC(=O)C/N=c1\nc(-c2ccccc2)n(-c2ccccc2)s1 [listing 1 of 2 here]		5.74	
CCCCC/N=c1\nc(-c2ccccc2)n(-c2ccccc2)s1	> 60%	5.85	
c1ccc(-n2s/c(=N/Cc3cccnc3)nc2-c2cccc3ccccc23)cc1 [listing 1 of 3 here]		5.68	
COc1ccc(/N=C(/NC(=S)NCCO)c2ccccc2)cc1	inactive		
Cn1c(=O)c2c(ncn2C)n(C)c1=O [CAFFEINE]			Papp at 4 h [2]: 1.6 ×10⁻⁶ cm/s
CCOC(=O)C/N=c1\nc(-c2ccccc2)n(-c2ccc([N+](=O)[O-])cc2)s1	> 60%	6.00	
Br.OCC/N=c1\nc(-c2cccc3ccccc23)n(-c2ccccc2)s1	> 60%	6.52	Papp at 4 h [2]: 10.2 ×10⁻⁶ cm/s
c1ccc(-c2n/c(=N\Cc3cccnc3)sn2-c2cccc3ccccc23)cc1	> 60%	5.70	
CCOC(=O)CNC(=S)N/C(=N/c1ccccc1)c1ccc(OC)cc1	inactive		
COc1ccc(/C(=N\c2ccccc2)NC(=S)NCc2cccnc2)cc1	inactive		
Br.COc1ccc(-c2n/c(=N\c3ccccc3)sn2-c2ccccc2)cc1	> 60%	5.96	Peff [2]: ND(Insoluble)
Br.CCOC(=O)C/N=c1\nc(-c2ccccc2)n(-c2ccc(OC)cc2)s1	> 60%	5.70	Papp at 4 h [2]: 4.4 ×10⁻⁶ cm/s
CCCCCNC(=S)N/C(=N/c1ccccc1)c1ccccc1	inactive		

Compound	inhibition [1]	pIC50 [3]	other results
O=[N+]([O-])c1ccc(/N=C(/NC(=S)NCc2cccnc2)c2ccccc2)cc1	inactive		
c1ccc(Cn2s/c(=N/Cc3cccnc3)nc2-c2ccccc2)cc1	> 60%	5.96	
FC(F)(F)c1ccc(/C(=N\c2ccccc2)NC(=S)NCc2cccnc2)cc1	inactive		
S=C(NCc1cccnc1)N/C(=N/c1ccccc1)c1ccccc1	inactive		
Br.N=c1nc(-c2ccccc2)n(-c2ccccc2)s1	> 60%	6.22	Papp at 4 h [2]: 9.1 ×10⁻⁶ cm/s
c1ccc(/N=c2\nc(-c3ccccc3)n(-c3ccccc3)s2)cc1	> 60%		Peff [2]: ND(Insoluble)
S=C(NCCN1CCOCC1)N/C(=N/c1ccccc1)c1ccccc1	inactive		
Br.c1ccc(/N=c2/nc(-c3ccccc3)n(-c3ccccc3)s2)cc1	> 60%		Peff [2]: ND(Insoluble)
OCCNC(=S)N/C(=N/c1ccccc1)c1cccc2ccccc12	inactive		
CCCCC/N=c1\nc(-c2ccc(OC)cc2)n(-c2ccccc2)s1.Cl		5.96	Papp at 4 h [2]: 8.5 ×10⁻⁶ cm/s
CN1C(C(=O)Nc2ccccn2)=C(O)c2ccccc2S1(=O)=O [PIROXICAM]			Papp at 4 h [2]: 1.7 ×10⁻⁶ cm/s
NC(=S)N/C(=N/c1ccccc1)c1ccccc1	inactive		
Br.FC(F)(F)c1ccc(-c2n/c(=N\Cc3cccnc3)sn2-c2ccccc2)cc1	> 60%	5.80	Peff [2]: ND(Insoluble)
S=C(NCc1cccnc1)N/C(=N/Cc1ccccc1)c1ccccc1	inactive		
Br.COc1ccc(-n2s/c(=N/Cc3cccnc3)nc2-c2ccccc2)cc1	> 60%	5.39	Papp at 4 h [2]: 6.3 ×10⁻⁶ cm/s
S=C(N/C(=N/c1ccccc1)c1ccccc1)NC1CCCCC1	inactive		
COc1ccc(/C(=N\c2ccccc2)NC(=S)NCCO)cc1	inactive		
OCCNC(=S)N/C(=N/c1cccc2ccccc12)c1ccccc1	inactive		
Cl.OCC/N=c1\nc(-c2ccccc2)n(-c2ccccc2)s1		6.22	Papp at 4 h [2]: 13.6 ×10⁻⁶ cm/s
Br.CCOC(=O)C/N=c1\nc(-c2ccccc2)n(-c2ccccc2)s1		5.15	Papp at 4 h [2]: 6.2 ×10⁻⁶ cm/s
S=C(NCc1cccnc1)N/C(=N/c1ccccc1)c1cccc2ccccc12	inactive		

Compound	inhibition [1]	pIC50 [3]	other results
COc1ccc(/C(=N\c2ccccc2)NC(=S)Nc2ccccc2)cc1	inactive		
c1ccc(/N=C(/N=c2/nc3ccccn3s2)c2ccccc2)cc1	14%		
c1ccc(-n2s/c(=N/Cc3cccnc3)nc2-c2cccc3ccccc23)cc1 [listing 2 of 3 here]		6.05	
O=[N+]([O-])c1ccc(-n2s/c(=N/Cc3cccnc3)nc2-c2ccccc2)cc1	> 60%	6.00	
C/C(=N\c1ccccc1)NC(=S)NCc1cccnc1	inactive		
Br.COc1ccc(-n2s/c(=N/CCO)nc2-c2ccccc2)cc1	> 60%	5.34	Activity (NSC): Active; Activity (Microglia): Active; Activity (Cortical neurone): Active; Papp at 4 h [2]: 13.4 ×10⁻⁶ cm/s; Activity (Astrocyte): Active
COc1ccc(/N=C(/NC(=S)NCc2cccnc2)c2ccccc2)cc1	inactive		
CCOC(=O)C/N=c1\nc(-c2ccccc2)n(-c2ccccc2)s1 [listing 2 of 2 here]	> 60%		Activity (NSC): Active; Activity (Microglia): Active; Activity (Cortical neurone): Active; Activity (Astrocyte): Active
CCOC(=O)CNC(=S)N/C(=N/c1ccccc1)c1ccccc1	inactive		
Br.OCC/N=c1\nc(-c2ccccc2)n(-c2ccccc2)s1		5.70	Papp at 4 h [2]: 15.8 ×10⁻⁶ cm/s
CCCCCc1n/c(=N\Cc2cccnc2)sn1-c1ccccc1	> 60%	6.10	
OCC/N=c1\nc(-c2ccccc2)n(-c2cccc3ccccc23)s1	> 60%	6.52	
S=C(N/C(=N/c1ccccc1)c1ccccc1)Nc1ccccc1	inactive		
CCCCC/N=c1\nc(-c2ccc(OC)cc2)n(-c2ccccc2)s1 [listing 2 of 2 here]		6.52	
c1ccc(-n2s/c(=N/Cc3cccnc3)nc2-c2cccc3ccccc23)cc1 [listing 3 of 3 here]	> 60%		
Br.COc1ccc(-c2n/c(=N\CCO)sn2-c2ccccc2)cc1	> 60%	5.92	Papp at 4 h [2]: 13.7 ×10⁻⁶ cm/s
CNCCCN1c2ccccc2CCc2ccccc21 [DESIPRAMINE]			Papp at 4 h [2]: 14.9 ×10⁻⁶ cm/s
Br.COc1ccc(-c2n/c(=N\Cc3cccnc3)sn2-c2ccccc2)cc1	> 60%	5.92	Papp at 4 h [2]: 4.8 ×10⁻⁶ cm/s
CCCCC/C(=N\c1ccccc1)NC(=S)NCc1cccnc1	inactive		
Br.CCOC(=O)C/N=c1\nc(-c2ccc(OC)cc2)n(-c2ccccc2)s1	> 60%	6.30	Papp at 4 h [2]: 4 ×10⁻⁶ cm/s
S=C(NCc1cccnc1)N/C(=N/c1cccc2ccccc12)c1ccccc1	inactive		
